One molecule from ChEMBL document CHEMBL5649170, “Sustained microglial depletion with CSF1R inhibitor impairs parenchymal plaque development in an Alzheimer's disease model” (Nat Commun, 2019) can be followed below.

Data set [1] is described as follows: Drug concentration in 5XFAD mouse plasma at 1200 ppm administered as rodent chow for 180 days. In kind it is ADME, cell-free. The settings on record: route po, time 180 day.
Data set [2] in a line: AUC (0 to 24 hrs) in mouse plasma at 300 ppm administered as rodent chow for 14 days. The format is ADME, cell-free. The settings on record: route po, time 14 day.
The target in data set [3] is Casein kinase II subunit alpha (Homo sapiens, UniProt P68400). Put plainly: Inhibition of CSNK2A1 (unknown origin).
Data set [4] concerns the target Proto-oncogene tyrosine-protein kinase receptor Ret (Homo sapiens, UniProt P07949, Y791F). As to the kind of experiment: Inhibition of RET Y791F mutant (unknown origin).
Data set [5] has as its target NT-3 growth factor receptor (Homo sapiens, UniProt Q16288). Put plainly: Inhibition of NTRK3 (unknown origin).
For data set [6], the target named is T1, Macrophage colony-stimulating factor 1 receptor (Mus musculus) (UniProt P09581).
T1 sequence (whole entry): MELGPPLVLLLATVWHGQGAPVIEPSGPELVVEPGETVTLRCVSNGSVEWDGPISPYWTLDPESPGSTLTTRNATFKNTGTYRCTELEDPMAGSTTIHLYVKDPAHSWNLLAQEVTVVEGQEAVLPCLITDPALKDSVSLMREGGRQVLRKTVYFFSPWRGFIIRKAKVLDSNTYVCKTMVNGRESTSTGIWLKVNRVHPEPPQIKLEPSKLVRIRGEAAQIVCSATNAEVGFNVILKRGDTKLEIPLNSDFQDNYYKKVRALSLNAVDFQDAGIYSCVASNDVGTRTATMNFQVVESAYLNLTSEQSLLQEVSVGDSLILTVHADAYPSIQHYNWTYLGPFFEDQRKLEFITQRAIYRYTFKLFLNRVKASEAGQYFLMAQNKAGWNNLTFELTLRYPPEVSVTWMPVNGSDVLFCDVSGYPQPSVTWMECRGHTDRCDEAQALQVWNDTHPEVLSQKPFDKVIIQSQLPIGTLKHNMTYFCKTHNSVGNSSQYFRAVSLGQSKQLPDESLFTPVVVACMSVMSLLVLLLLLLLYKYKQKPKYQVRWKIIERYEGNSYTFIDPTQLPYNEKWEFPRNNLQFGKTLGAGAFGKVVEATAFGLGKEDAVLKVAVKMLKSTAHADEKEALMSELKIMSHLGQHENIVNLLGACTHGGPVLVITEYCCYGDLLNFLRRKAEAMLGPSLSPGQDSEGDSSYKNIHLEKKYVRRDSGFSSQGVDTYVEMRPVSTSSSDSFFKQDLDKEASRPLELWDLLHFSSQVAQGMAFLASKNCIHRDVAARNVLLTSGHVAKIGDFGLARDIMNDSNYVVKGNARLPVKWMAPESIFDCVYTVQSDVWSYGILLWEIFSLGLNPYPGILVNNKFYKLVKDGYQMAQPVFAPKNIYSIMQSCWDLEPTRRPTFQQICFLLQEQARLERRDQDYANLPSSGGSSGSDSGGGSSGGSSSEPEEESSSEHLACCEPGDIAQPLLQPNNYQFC
Put plainly: In vivo inhibition of CSF1R in wildtype mouse assessed as number of GFAP positive cells per FOV at 1200 ppm administered as rodent chow starting from 1.5 months to 4 months followed by compound removal and measured after 1 month by immunolabeling based confocal microscopic analysis (reference value: 1 to 7). The settings on record: route po, time 2.5 months. The format is functional.

Data set [7] in a line: Effect on ccl6 gene expression in wild type mouse cortex at 1200 ppm administered as rodent chow starting from 1.5 months and measured after 7 months by RNA-Seq analysis (reference value: 0.280 to 1.162 RPKM). The settings on record: route po, time 5.5 months, 4015 h. In kind it is functional.
Data set [8] has as its target T1, Macrophage colony-stimulating factor 1 receptor (Mus musculus). As to the kind of experiment: In vivo inhibition of CSF1R in wildtype mouse assessed as number of Iba1 positive cells per FOV in […] cortex at 1200 ppm administered as rodent chow starting from 1.5 months to 4 months followed by compound removal and measured after 1 months by immunolabelling based confocal microscopic analysis (reference value: 193 to 236). The conditions noted are these: route po, time 2.5 months. In kind it is functional.

Data set [9] addresses Protein kinase C iota type (Homo sapiens, UniProt P41743). Put plainly: Inhibition of PRKCI (unknown origin).
The target of data set [10] is Phosphatidylinositol 4-kinase beta (Homo sapiens, UniProt Q9UBF8). As to the kind of experiment: Inhibition of PI4KB (unknown origin).
Chain of Phosphatidylinositol 4-kinase beta (Q9UBF8 whole entry): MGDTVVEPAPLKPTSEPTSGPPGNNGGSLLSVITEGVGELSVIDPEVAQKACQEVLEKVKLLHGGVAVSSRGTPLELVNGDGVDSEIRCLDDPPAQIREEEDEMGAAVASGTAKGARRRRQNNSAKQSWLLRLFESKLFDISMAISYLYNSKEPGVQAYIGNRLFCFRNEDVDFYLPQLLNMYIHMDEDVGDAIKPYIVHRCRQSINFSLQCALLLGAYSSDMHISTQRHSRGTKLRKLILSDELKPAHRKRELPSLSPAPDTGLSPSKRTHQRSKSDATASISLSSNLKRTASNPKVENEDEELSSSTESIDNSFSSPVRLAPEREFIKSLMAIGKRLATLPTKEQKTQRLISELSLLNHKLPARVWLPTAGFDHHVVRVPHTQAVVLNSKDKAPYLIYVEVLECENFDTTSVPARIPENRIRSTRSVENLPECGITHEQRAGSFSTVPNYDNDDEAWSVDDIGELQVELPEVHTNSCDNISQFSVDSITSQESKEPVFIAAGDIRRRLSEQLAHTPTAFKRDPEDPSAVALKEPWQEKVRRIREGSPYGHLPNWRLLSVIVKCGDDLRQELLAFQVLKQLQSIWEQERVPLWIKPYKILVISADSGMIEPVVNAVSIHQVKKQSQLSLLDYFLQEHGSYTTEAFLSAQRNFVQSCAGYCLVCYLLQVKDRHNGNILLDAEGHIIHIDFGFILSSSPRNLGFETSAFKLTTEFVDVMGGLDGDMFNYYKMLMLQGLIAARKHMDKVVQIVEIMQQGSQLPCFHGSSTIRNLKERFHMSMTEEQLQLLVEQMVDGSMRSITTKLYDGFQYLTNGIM
For data set [11], the system named is Mus musculus. As to the kind of experiment: Prevention of Apc gene downregulation in 5XFAD mouse hippocampus at 1200 ppm administered as rodent chow starting from 1.5 months and measured after 7 months by Nanostring analysis. The format is functional, tissue-based. The conditions noted are these: route po, time 5.5 months.
Data set [12] concerns Mus musculus. Put plainly: Prevention of Fcrls gene upregulation in 5XFAD mouse hippocampus at 1200 ppm administered as rodent chow starting from 1.5 months and measured after 7 months by Nanostring analysis. The conditions noted are these: route po, time 5.5 months. The format is functional, tissue-based.
A short description of data set [13]: Effect on Spi1 gene expression in 5XFAD mouse hippocampus at 1200 ppm administered as rodent chow starting from 1.5 months and measured after 7 months by RNA-Seq analysis (reference value: 2.582 to 3.674 RPKM). The settings on record: route po, time 5.5 months, 4015 h. In kind it is functional.
The nature of data set [14]: Effect on Cx3cr1 gene expression in wild type mouse cortex at 1200 ppm administered as rodent chow starting from 1.5 months and measured after 7 months by RNA-Seq analysis (reference value: 9.334 to 12.119). The format is functional. The conditions noted are these: route po, time 5.5 months, 4015 h.
For data set [15], the system named is Mus musculus. Put plainly: Antialzheimer activity in 5XFAD mouse assessed as number of Thio-S positive plaques per FOV in thalamus at 1200 ppm administered as rodent chow starting from 1.5 months and measured after 4 months by Thio-S staining based confocal microscopic analysis (reference value: 139 to 224). In kind it is functional. The conditions noted are these: route po, time 2.5 months, 1825 h.

The target in the next data set is Ephrin type-B receptor 2 (Homo sapiens, UniProt P29323). Put plainly: Inhibition of EPHB2 (unknown origin).
Chain of Ephrin type-B receptor 2 (P29323 whole entry): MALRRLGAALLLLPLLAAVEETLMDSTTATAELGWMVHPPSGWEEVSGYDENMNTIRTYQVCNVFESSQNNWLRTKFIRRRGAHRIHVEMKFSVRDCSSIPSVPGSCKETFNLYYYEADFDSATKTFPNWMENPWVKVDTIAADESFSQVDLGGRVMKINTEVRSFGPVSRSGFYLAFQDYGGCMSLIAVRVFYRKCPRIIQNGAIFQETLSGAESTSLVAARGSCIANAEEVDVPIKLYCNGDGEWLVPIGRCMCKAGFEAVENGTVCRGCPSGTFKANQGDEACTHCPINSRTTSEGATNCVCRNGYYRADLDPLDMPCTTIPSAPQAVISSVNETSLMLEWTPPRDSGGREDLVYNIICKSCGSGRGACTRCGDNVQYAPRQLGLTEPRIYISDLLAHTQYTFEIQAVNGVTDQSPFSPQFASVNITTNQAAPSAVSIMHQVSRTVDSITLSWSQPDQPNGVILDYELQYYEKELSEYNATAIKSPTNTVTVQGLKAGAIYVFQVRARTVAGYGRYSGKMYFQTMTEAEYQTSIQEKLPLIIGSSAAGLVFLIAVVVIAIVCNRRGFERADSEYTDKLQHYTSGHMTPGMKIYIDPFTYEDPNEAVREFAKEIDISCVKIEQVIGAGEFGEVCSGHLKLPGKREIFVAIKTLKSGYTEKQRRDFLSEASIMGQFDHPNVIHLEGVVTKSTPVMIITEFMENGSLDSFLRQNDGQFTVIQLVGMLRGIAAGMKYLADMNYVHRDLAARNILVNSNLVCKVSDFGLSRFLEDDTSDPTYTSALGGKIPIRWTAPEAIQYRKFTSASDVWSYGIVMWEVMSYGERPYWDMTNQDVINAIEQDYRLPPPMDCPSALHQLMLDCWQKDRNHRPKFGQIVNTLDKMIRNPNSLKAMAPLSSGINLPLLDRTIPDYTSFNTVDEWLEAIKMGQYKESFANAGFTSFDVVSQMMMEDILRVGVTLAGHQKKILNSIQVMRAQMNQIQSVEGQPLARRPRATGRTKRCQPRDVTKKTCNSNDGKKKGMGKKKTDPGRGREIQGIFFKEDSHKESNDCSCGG
Data set [16] is described as follows: Effect on Csf1r RPKM gene expression in 5XFAD mouse thalamus at 1200 ppm administered as rodent chow starting from 1.5 months and measured after 7 months by RNA-Seq analysis (reference value: 27.112 to 32.871 RPKM). The format is functional. The conditions noted are these: route po, time 5.5 months, 4015 h.
Data set [17] in a line: Toxicity in wildtype mouse assessed as time spent in center zone at 1200 ppm administered as rodent chow for 10 to 24 weeks by Open field test (reference value: 32.4 to 76.1 sec). The settings on record: in vivo, po, time 10-24 weeks.
Data set [18] can be described thus: Effect on Siglech gene expression in 5XFAD mouse hippocampus at 1200 ppm administered as rodent chow starting from 1.5 months and measured after 7 months by RNA-Seq analysis (reference value: 5.386 to 6.928 RPKM). In kind it is functional. The conditions noted are these: route po, time 5.5 months, 4015 h.
Data set [19] relates to Mus musculus. Put plainly: Antialzheimer activity in 5XFAD mouse assessed as amyloidbeta40 level in detergent insoluble cortex fraction measured per microgram protein at 1200 ppm administered as rodent chow starting from 1.5 months and measured after 7 months by ELISA (reference value: 615.15 to 39796 pg). In kind it is functional. The conditions noted are these: route po, time 5.5 months, 4015 h. The essentials:
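PLX5622 at 1200 ppm in chow given to 5xFAD mice from 1.5 months to 4 or 7 months of age; cortex and thalamus homogenized in TPER (detergent-soluble), pellets re-homogenized in 70% formic acid and spun 100,000 g, 1 h, 4 °C (insoluble); protein by Bradford/Lowry; Aβ species measured by Meso Scale electrochemiluminescence immunoassay, normalized to protein; n = 7–8 per group at 7 months.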
(In general: An ELISA detects its analyte on a solid surface through an enzyme-linked reagent.)

Data set [20] addresses Phosphorylase b kinase gamma catalytic chain, liver/testis isoform (Homo sapiens, UniProt P15735). As to the kind of experiment: Inhibition of PHKG2 (unknown origin).

Activity calls are given as the source filed them. The calls are words filed in the database; no cut-off is given here. Some results are limits rather than exact numbers.

Chain of NT-3 growth factor receptor (Q16288 whole entry): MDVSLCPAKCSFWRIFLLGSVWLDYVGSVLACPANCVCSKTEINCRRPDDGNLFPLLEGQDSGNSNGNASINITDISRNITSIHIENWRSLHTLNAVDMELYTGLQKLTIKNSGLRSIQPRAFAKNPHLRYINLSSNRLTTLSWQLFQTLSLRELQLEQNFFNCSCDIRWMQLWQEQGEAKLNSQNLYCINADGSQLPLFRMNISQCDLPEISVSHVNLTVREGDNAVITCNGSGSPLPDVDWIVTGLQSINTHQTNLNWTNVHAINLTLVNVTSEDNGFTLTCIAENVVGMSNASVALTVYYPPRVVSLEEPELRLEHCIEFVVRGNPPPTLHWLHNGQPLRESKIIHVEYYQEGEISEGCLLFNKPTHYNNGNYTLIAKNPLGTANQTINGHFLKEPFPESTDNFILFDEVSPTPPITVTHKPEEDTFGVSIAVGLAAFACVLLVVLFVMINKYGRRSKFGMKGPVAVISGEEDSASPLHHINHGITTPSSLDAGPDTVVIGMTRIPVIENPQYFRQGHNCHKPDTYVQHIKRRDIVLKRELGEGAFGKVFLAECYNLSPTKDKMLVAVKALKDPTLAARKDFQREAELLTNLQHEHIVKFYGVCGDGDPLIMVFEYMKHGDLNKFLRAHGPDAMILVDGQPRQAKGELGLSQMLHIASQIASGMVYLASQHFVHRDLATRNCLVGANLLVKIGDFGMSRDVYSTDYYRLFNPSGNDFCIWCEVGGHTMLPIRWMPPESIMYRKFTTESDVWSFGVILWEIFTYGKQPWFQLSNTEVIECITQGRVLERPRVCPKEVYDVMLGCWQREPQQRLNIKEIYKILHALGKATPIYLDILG
Chain of Phosphorylase b kinase gamma catalytic chain, liver/testis isoform (P15735 whole entry, canonical isoform): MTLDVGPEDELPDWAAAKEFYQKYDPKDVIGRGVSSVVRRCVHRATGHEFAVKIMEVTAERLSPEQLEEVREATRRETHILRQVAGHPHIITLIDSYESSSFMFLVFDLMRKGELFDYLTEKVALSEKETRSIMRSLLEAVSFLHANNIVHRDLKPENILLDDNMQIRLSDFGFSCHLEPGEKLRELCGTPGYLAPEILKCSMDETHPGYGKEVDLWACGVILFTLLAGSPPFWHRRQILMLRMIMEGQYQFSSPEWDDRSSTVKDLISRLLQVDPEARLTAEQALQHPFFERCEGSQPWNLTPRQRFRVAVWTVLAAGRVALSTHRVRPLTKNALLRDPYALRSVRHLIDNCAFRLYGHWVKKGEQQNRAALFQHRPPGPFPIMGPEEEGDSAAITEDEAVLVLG
Chain of Proto-oncogene tyrosine-protein kinase receptor Ret (P07949 29-1114 Y791F limits assumed): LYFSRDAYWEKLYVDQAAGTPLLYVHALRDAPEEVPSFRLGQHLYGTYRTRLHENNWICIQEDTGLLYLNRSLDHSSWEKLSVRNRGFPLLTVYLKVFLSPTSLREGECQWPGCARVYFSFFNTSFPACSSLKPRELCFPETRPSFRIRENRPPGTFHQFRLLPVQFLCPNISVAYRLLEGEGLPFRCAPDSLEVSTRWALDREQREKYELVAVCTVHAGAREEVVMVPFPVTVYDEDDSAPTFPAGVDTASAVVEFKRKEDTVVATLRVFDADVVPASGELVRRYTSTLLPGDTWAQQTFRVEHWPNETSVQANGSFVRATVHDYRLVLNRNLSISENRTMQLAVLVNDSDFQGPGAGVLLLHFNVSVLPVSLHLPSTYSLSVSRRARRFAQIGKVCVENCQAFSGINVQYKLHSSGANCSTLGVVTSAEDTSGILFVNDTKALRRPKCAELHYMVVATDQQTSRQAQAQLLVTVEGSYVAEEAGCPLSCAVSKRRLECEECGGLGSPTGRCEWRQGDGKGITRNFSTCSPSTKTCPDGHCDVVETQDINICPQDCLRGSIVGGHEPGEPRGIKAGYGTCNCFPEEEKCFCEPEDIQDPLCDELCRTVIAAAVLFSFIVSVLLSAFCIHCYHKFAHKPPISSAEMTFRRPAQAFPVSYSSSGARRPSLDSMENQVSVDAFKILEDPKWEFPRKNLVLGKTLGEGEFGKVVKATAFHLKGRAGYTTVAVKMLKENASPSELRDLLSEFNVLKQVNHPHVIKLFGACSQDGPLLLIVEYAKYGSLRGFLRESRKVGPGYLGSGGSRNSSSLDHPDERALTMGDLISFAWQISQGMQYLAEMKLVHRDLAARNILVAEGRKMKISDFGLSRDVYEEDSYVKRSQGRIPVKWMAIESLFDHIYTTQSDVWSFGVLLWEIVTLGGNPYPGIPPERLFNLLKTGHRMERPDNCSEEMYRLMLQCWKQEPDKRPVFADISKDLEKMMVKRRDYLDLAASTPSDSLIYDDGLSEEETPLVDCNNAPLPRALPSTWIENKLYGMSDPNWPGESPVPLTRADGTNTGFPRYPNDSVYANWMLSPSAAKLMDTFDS
Chain of Protein kinase C iota type (P41743 whole entry): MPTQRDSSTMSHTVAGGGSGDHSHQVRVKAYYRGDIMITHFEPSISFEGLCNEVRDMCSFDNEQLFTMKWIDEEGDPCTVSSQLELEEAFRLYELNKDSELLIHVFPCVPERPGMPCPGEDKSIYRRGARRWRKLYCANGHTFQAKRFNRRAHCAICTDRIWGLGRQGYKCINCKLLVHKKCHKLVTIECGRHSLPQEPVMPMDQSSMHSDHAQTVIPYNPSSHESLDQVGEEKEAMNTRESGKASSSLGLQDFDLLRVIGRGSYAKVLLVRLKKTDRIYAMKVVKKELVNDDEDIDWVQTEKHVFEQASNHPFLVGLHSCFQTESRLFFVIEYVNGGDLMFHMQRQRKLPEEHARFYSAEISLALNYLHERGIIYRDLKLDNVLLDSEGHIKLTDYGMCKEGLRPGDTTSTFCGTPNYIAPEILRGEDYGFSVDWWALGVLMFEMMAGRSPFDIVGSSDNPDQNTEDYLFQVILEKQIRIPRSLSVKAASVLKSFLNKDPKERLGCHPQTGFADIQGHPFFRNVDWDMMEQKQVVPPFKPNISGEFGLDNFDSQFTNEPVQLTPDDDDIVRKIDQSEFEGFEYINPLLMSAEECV

Take `COc1ncc(F)cc1CNc1ccc(Cc2c[nH]c3ncc(C)cc23)c(F)n1` [PLX-5622]: the concentration at 4320 h in data set [1] came to 9090 ng/mL. In data set [2], this molecule came in with an area under the curve (AUC) at 336 h of 104 µg·h/mL. The IC50 (in data set [3]; in data set [4]; in data set [5]; in data set [9]; in data set [10]; against Ephrin type-B receptor 2) was above 1000 nM each time. For the same molecule, the half-maximal inhibitory concentration (IC50) in data set [20] is above 1000 nM. Also, the Activity in [6] was 3; in data set [7] it was 0 RPKM; in [8] it was 51; in data set [13] it was 0.292 RPKM; in data set [14], 0 RPKM; in the data set on Mus musculus [15], 76. The Activity in data set [16] came out at 0.221 RPKM; in data set [18] it was 0.195 RPKM; in the data set with Mus musculus [19] it was 89.514 pg. The outcome in the data set with Mus musculus [11] and in the data set with Mus musculus [12] was Active. Besides, the Time in data set [17] amounted to 12.7 s.

A word on the AUC: it is concentration integrated over time. By IC50 is commonly meant the point on the concentration scale where inhibition reaches its midpoint.
